Measurements pooled from the literature.
Lines come from different studies, so protocols differ. Converted amounts (≈) assume the structure as drawn.
Organism: Mycobacterium tuberculosis variant bovis BCG
Effect on: microbial growth

| Compound | test system | setting | endpoint | value |
| --- | --- | --- | --- | --- |
| Nc1cnc(C(=O)O)cn1 | ATCC35734 BCG | 5 days | IC50 | 800 µM |
| c1ccc(COc2ccc(CNCc3cccnc3)cc2)cc1 | ATCC35734 BCG | – | MIC | > 62.5 µM |
| COc1ccc(C=CC(=O)c2ccc(Cl)cc2)cc1OC | BCG | 7 days | MIC | 200 mg/L |
| c1ccc(COc2ccccc2CNCc2ccncc2)cc1 | ATCC35734 BCG | – | MIC | > 62.5 µM |
| Clc1ccc(COC(Cn2ccnc2)c2ccc(Cl)cc2Cl)cc1 (stereo not drawn) | BCG | – | MIC50 | 12.7 µM (≈ 4.85 µg/mL) |
| COc1ccc(C=CC(=O)c2ccc(Br)cc2)cc1OC | BCG | 7 days | MIC | 12.5 mg/L |
| CCCCCCn1c2c([n+](C3CCC4(CCCCC4)CC3)c1C)C(=O)c1ccccc1C2=O | BCG | 5 days | MIC50 | 0.08 µM |
| C=CC(c1ccc(-c2ccc(OC)c(C)c2)cc1)n1ccnc1 (stereo not drawn) | BCG | – | MIC50 | 17.3 µM (≈ 5.27 µg/mL) |
| COc1ccc(C=CC(=O)c2ccccc2C)cc1OC | BCG | 7 days | MIC | 50 mg/L |
| C=CC(c1ccc(-c2ccc3[nH]ccc3c2)cc1)n1ccnc1 (stereo not drawn) | BCG | – | MIC50 | 41 µM (≈ 12.3 µg/mL) |
| COc1ccc(C(=O)C=Cc2ccc(OC)c(OC)c2)cc1 | BCG | 7 days | MIC | 50 mg/L |
| C=CC(c1ccc(-c2ccc(OC)c(OC)c2)cc1)n1ccnc1 (stereo not drawn) | BCG | – | MIC50 | > 100 µM |
| Fc1ccc(COc2cccc(CNCc3ccncc3)c2)cc1 | ATCC35734 BCG | – | MIC | > 62.5 µM |
| C=CC(c1ccc(-c2ccc3cc(OC)ccc3c2)cc1)n1ccnc1 (stereo not drawn) | BCG | – | MIC50 | 9.7 µM (≈ 3.3 µg/mL) |
| Clc1cccc(COc2ccccc2CNCc2ccncc2)c1 | ATCC35734 BCG | – | MIC | > 62.5 µM |
